Test results from ChEMBL document CHEMBL4118283, “Discovery of a novel 2-(1H-pyrazolo[3,4-b]pyridin-1-yl)thiazole derivative as an EP1 receptor antagonist and in vivo studies in a bone fracture model” (Bioorg Med Chem Lett, 2018).
One block for each compound: values may come before it. The source made the active and inactive calls. The calls are words filed in the database; no cut-off is given here.

Tests used:
[1] = molecular target: T1, Prostaglandin E2 receptor EP1 subtype (Homo sapiens, UniProt P34995); assay: Antagonist activity at EP1 receptor (unknown origin) by reporter gene assay; format: functional
T1 sequence (P34995 whole entry): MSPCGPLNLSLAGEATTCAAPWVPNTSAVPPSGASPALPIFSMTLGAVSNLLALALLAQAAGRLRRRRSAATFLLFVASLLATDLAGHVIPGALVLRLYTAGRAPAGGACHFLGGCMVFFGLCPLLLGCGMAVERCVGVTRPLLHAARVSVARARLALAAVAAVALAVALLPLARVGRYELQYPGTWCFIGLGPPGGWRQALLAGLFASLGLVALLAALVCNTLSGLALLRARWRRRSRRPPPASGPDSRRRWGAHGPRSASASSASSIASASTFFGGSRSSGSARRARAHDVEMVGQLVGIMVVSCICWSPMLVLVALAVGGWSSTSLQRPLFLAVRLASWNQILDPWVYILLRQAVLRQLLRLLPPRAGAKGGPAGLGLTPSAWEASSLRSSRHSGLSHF

[2] = Cmax in Sprague-Dawley rat at 10 to 100 mg/kg, po by LC-MS/MS analysis; format: ADME, organism-based; settings: in vivo
Procedure, shortened: (§1)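 Single oral dose of 10, 30 or 100 mg/kg to 7-week-old female Sprague–Dawley rats (n = 3), vehicle 10% v/v DMSO, 5% v/v Cremophor EL, 85% v/v water. Subclavian-vein blood drawn at 0.5, 1, 2, 4, 8 and 24 h post dose; plasma separated by centrifugation and drug measured by LC-MS/MS.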

Rattus norvegicus [3] = assay: AUC (0 to 8 hrs) in Sprague-Dawley rat at 10 to 100 mg/kg, po by LC-MS/MS analysis; format: ADME, organism-based; settings: in vivo; procedure, shortened: as §1
[4] = Intrinsic clearance in rat; format: ADME, organism-based; settings: in vivo
[5] = Intrinsic clearance in human; format: ADME, organism-based; settings: in vivo
[6] = Permeability in MDCK cells; format: ADME, cell-based, Canis lupus familiaris; settings: dog, read-out: permeability
[7] = molecular target: T2, Prostaglandin E2 receptor EP1 subtype (Homo sapiens) (UniProt P34995); assay: Antagonist activity at EP1 receptor (unknown origin) at 100 nM by reporter gene assay relative to control; format: functional
T2 sequence (whole entry): T1 sequence (P34995 whole entry)

[8] = molecular target: Prostaglandin E2 receptor EP2 subtype (Homo sapiens, UniProt P43116); assay: Binding affinity to EP2 receptor (unknown origin)
[9] = molecular target: T3, Prostaglandin E2 receptor EP3 subtype (Homo sapiens, UniProt P43115); assay: Binding affinity to EP3 receptor (unknown origin)
T3 sequence (P43115 whole entry): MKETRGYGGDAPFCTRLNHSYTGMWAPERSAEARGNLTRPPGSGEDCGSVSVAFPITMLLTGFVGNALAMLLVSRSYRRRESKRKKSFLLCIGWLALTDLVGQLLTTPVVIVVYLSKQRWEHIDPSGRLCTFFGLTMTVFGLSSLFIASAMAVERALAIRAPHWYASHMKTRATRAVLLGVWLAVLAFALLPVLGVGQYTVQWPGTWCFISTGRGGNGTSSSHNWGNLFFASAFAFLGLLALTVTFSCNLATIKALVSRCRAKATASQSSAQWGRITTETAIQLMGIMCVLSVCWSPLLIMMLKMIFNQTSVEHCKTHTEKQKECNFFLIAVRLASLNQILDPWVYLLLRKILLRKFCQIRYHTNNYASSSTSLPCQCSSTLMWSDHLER

[10] = molecular target: Prostaglandin E2 receptor EP4 subtype (Homo sapiens, UniProt P35408); assay: Binding affinity to EP4 receptor (unknown origin)
[11] = Protein binding in Sprague-Dawley rat plasma at 10 to 100 mg/kg, po by LC-MS/MS analysis; format: ADME, organism-based; settings: read-out: PPB (converted)
[12] = Oral bioavailability in Sprague-Dawley rat at 10 to 100 mg/kg by LC-MS/MS analysis; format: ADME, organism-based; settings: in vivo
[13] = Cmax in Sprague-Dawley rat at 10 mg/kg, po by LC-MS/MS analysis; format: ADME, organism-based; set-up: dose 10 mg/kg, route oral; settings: in vivo; procedure, shortened: as §1
[14] = Cmax in Sprague-Dawley rat at 30 mg/kg, po by LC-MS/MS analysis; format: ADME, organism-based; set-up: dose 30 mg/kg, route oral; settings: in vivo; procedure, shortened: as §1
[15] = Cmax in Sprague-Dawley rat at 100 mg/kg, po by LC-MS/MS analysis; format: ADME, organism-based; set-up: dose 100 mg/kg, route oral; settings: in vivo; procedure, shortened: as §1
[16] = Drug uptake in Sprague-Dawley rat plasma at 100 mg/kg, po after 24 hrs by LC-MS/MS analysis; format: ADME, organism-based; settings: in vivo; procedure, shortened: as §1
[17] = Drug uptake in Sprague-Dawley rat plasma at 30 mg/kg, po qd for 4 weeks by LC-MS/MS analysis; format: ADME, organism-based; settings: in vivo, 672 h
Procedure, shortened: (§2)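 Sprague–Dawley rats with femoral fractures dosed orally for 28 days (30 mg/kg once daily, 30 mg/kg twice daily, or 100 mg/kg once daily). Subclavian-vein blood taken 30 min before dosing (trough) or 1 h after dosing on days 1, 2, 3, 7, 14, 21 and 28; plasma drug measured by LC-MS/MS.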

[18] = Drug uptake in Sprague-Dawley rat plasma at 30 mg/kg, po bid for 4 weeks by LC-MS/MS analysis; format: ADME, organism-based; settings: in vivo, 672 h; procedure, shortened: as §2
[19] = Drug uptake in Sprague-Dawley rat plasma at 100 mg/kg, po qd for 4 weeks by LC-MS/MS analysis; format: ADME, organism-based; settings: in vivo, 672 h; procedure, shortened: as §2
Rattus norvegicus [20] = assay: Osteogenic activity in Sprague-Dawley rat drill-hole femoral fracture model assessed as callus formation at 30 mg/kg, po qd for 28 days; format: functional, organism-based; settings: in the assay text read “closed” for “drill-hole”
Procedure, shortened: (§3)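 Closed mid-diaphyseal femur fracture in 8-week-old Sprague–Dawley rats under ip pentobarbital (50 mg/kg). Medial parapatellar arthrotomy, 1 mm drill hole at intercondylar fossa, 21-gauge needle inserted through the medullary canal, fracture by three-point bending. Oral drug or 0.5% MC vehicle given for 28 days. Radiographs at 0, 7, 14, 21, 28 days; outer hard callus area traced by image analysis.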

Rattus norvegicus [21] = assay: Osteogenic activity in Sprague-Dawley rat drill-hole femoral fracture model assessed as callus formation at 30 mg/kg, po bid for 28 days; format: functional, organism-based; settings: in the assay text read “closed” for “drill-hole”; procedure, shortened: as §3
Rattus norvegicus [22] = assay: Osteogenic activity in Sprague-Dawley rat drill-hole femoral fracture model assessed as callus formation at 100 mg/kg, po qd for 28 days; format: functional, organism-based; settings: in the assay text read “closed” for “drill-hole”; procedure, shortened: as §3
Salmonella typhimurium = assay: Mutagenicity in Salmonella typhimurium by Ames test; format: toxicity, organism-based; settings: salmonella enterica subsp. enterica serovar typhimurium
[23] = molecular target: T1, Prostaglandin E2 receptor EP1 subtype; assay: Binding affinity to EP1 receptor (unknown origin) by binding assay

Sequence of Prostaglandin E2 receptor EP2 subtype (P43116 whole entry): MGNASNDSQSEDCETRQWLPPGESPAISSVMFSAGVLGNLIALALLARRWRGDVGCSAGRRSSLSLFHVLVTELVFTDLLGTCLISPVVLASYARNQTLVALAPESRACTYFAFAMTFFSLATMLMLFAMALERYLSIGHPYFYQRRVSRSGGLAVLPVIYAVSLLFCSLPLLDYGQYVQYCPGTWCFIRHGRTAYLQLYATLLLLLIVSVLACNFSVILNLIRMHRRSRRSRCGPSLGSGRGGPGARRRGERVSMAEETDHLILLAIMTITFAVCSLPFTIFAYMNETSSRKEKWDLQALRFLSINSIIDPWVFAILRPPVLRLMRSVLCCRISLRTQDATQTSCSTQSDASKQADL
Sequence of Prostaglandin E2 receptor EP4 subtype (P35408 whole entry): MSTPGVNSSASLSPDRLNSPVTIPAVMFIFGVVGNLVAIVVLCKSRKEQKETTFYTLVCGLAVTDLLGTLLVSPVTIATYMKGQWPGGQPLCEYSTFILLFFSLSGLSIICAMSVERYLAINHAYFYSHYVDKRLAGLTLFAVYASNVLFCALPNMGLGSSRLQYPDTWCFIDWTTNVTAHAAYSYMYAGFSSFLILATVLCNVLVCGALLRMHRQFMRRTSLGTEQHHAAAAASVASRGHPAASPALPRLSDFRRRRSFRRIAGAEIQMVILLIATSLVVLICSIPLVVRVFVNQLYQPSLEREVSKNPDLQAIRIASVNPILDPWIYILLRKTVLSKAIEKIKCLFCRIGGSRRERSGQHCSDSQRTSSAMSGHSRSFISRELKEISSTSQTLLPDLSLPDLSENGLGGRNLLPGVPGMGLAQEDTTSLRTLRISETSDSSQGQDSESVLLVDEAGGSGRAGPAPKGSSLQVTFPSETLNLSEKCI

SMILES: O=C(O)c1csc(-n2nc(-c3ccccc3)c3ccc(C(F)(F)F)cc32)n1
Cmax [2]: 5.34 µM | AUC (Rattus norvegicus [3]): 9.27 microM/L.hr

SMILES: O=C(O)c1csc(-n2nc(-c3ccccc3)c3ccc(N4CCCC4)nc32)n1
inhibition [7]: 11%

SMILES: O=C(O)c1csc(-n2nc(-c3ccccc3)c3ccc(N4CCC4)nc32)n1
IC50 [1]: 0.04 µM

SMILES: CN(C)c1ccc2c(-c3ccccc3)nn(-c3nc(C(=O)O)cs3)c2n1
IC50 [1]: 0.012 µM

Second part, led by results:

IC50 [1]: 0.012 µM
SMILES: O=C(O)c1csc(-n2nc(-c3ccccc3)c3ncc(C(F)(F)F)cc32)n1

IC50 [1]: 0.0007 µM | CLint scaled [4]: 232 mL/min/kg | CLint scaled [5]: 146 mL/min/kg | Papp [6]: 39 ×10⁻⁶ cm/s
SMILES: O=C(O)c1csc(-n2nc(C3=CCCCO3)c3ccc(C(F)(F)F)cc32)n1

IC50 [1]: 0.012 µM | CLint scaled [4]: 111 mL/min/kg | CLint scaled [5]: 48 mL/min/kg | Papp [6]: 19.7 ×10⁻⁶ cm/s
SMILES: O=C(O)c1csc(Cn2nc(-c3ccccc3)c3ccc(C(F)(F)F)cc32)n1

IC50 [1]: 0.0003 µM | CLint scaled [4]: 94 mL/min/kg | CLint scaled [5]: 70 mL/min/kg | Papp [6]: 23.5 ×10⁻⁶ cm/s | Ki [8]: > 8.7 µM | Ki [9]: > 5 µM | Ki [10]: > 2.7 µM | Cmax [2]: 2.62 µM | AUC (Rattus norvegicus [3]): 5.71 microM/L.hr | fraction unbound [11]: 0.026 | bioavailability [12]: 26% | Cmax [13]: 24.8 µM | Cmax [14]: 75.1 µM | Cmax [15]: 179 µM | Drug uptake [16]: Active | Drug uptake [17]: Active | Drug uptake [18]: Active | Drug uptake [19]: Active | Ki [23]: 0.0087 µM
SMILES: O=C(O)c1csc(-n2nc(-c3ccccc3)c3ccc(C(F)(F)F)nc32)n1
Activity (Rattus norvegicus [20]): Active | Activity (Rattus norvegicus [21]): Active | Activity (Rattus norvegicus [22]): Active | Activity (Salmonella typhimurium): Non-Toxic
